Source: publication PMC3625064 (Molecular cell, 2012)
“Also recorded” adds a separate entry of the source. No end group written: not given here.

T1: LSD2 (Homo sapiens, UniProt Q8NB78)
T1 sequence (Q8NB78 1-822): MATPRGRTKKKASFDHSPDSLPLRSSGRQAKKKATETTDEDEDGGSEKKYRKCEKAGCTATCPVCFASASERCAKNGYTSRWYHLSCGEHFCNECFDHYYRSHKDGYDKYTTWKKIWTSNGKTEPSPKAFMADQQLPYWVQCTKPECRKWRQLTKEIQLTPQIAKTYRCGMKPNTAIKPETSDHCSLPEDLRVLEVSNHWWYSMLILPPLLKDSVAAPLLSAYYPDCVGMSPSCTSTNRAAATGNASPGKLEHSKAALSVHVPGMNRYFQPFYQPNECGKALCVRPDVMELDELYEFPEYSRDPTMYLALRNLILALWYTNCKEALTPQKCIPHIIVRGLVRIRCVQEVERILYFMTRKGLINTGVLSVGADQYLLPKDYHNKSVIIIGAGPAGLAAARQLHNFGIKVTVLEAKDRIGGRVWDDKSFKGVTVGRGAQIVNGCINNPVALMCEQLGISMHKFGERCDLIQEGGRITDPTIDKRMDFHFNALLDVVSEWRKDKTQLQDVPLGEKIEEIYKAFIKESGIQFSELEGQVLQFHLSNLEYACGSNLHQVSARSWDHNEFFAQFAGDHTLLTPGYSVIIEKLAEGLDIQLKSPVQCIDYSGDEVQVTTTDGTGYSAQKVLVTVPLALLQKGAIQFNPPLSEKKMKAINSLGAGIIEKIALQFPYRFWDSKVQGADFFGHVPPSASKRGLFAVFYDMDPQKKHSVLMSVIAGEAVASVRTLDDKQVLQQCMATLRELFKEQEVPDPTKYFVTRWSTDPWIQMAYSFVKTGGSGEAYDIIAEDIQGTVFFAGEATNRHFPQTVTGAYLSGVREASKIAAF

T2: recombinant hexa-His-tagged LSD2 (human, UniProt Q8NB78 1-822)
T2 sequence (looked up): T1 sequence (Q8NB78 1-822)

B1: NP.d8: residues 188–252 (protein)
chain: TVKGMMAGPMAAFKWQPTASEPVKDADPHFHHFLLSQTEKPAVCYQAITKKLKICEEETGSTSIQ
modifications: left off: GST, end not stated, kept
B2: NP.d5: dehydrogenase domain, residues 262–553; GST-tagged (protein)
chain: SITPTDKKIGFLGLGLMGSGIVSNLLKMGHTVTVWNRTAEKCDLFIQEGARLGRTPAEVVSTCDITFACVSDPKAAKDLVLGPSGVLQGIRPGKCYVDMSTVDADTVTELAQVIVSRGGRFLEAPVSGNQQLSNDGMLVILAAGDRGLYEDCSSCFQAMGKTSFFLGEVGNAAKMMLIVNMVQGSFMATIAEGLTLAQVTGQSQQTLLDILNQGQLASIFLDQKCQNILQGNFKPDFYLKYIQKDLRLAIALGDAVNHPTPMAAAANEVYKRAKALDQSDNDMSAVYRAYIH
modifications: left off: GST, end not stated, kept
B3: NP.d1: PWWP domain, residues 1–150; GST-tagged (protein)
chain: MAAVSLRLGDLVWGKLGRYPPWPGKIVNPPKDLKKPRGKKCFFVKFFGTEDHAWIKVEQLKPYHAHKEEMIKINKGKRFQQAVDAVEEFLRRAKGKDQTSSHNSSDDKNRRNSSEERSRPNSGDEKRKLSLSEGKVKKNMGEGKKRVSSG
modifications: left off: GST, end not stated, kept
B4: NP.d4: truncation protein containing the linker region, residues 152–553; GST-tagged (protein)
chain: SERGSKSPLKRAQEQSPRKRGRPPKDEKDLTIPESSTVKGMMAGPMAAFKWQPTASEPVKDADPHFHHFLLSQTEKPAVCYQAITKKLKICEEETGSTSIQAADSTAVNGSITPTDKKIGFLGLGLMGSGIVSNLLKMGHTVTVWNRTAEKCDLFIQEGARLGRTPAEVVSTCDITFACVSDPKAAKDLVLGPSGVLQGIRPGKCYVDMSTVDADTVTELAQVIVSRGGRFLEAPVSGNQQLSNDGMLVILAAGDRGLYEDCSSCFQAMGKTSFFLGEVGNAAKMMLIVNMVQGSFMATIAEGLTLAQVTGQSQQTLLDILNQGQLASIFLDQKCQNILQGNFKPDFYLKYIQKDLRLAIALGDAVNHPTPMAAAANEVYKRAKALDQSDNDMSAVYRAYIH
modifications: left off: GST, end not stated, kept
B5: NP.d2: truncation protein containing the linker region, residues 1–252; GST-tagged (protein)
chain: MAAVSLRLGDLVWGKLGRYPPWPGKIVNPPKDLKKPRGKKCFFVKFFGTEDHAWIKVEQLKPYHAHKEEMIKINKGKRFQQAVDAVEEFLRRAKGKDQTSSHNSSDDKNRRNSSEERSRPNSGDEKRKLSLSEGKVKKNMGEGKKRVSSGSSERGSKSPLKRAQEQSPRKRGRPPKDEKDLTIPESSTVKGMMAGPMAAFKWQPTASEPVKDADPHFHHFLLSQTEKPAVCYQAITKKLKICEEETGSTSIQ
modifications: left off: GST, end not stated, kept
B6: NP.d6: deletion of the linker region (residues 152–252); GST-tagged (protein)
chain: MAAVSLRLGDLVWGKLGRYPPWPGKIVNPPKDLKKPRGKKCFFVKFFGTEDHAWIKVEQLKPYHAHKEEMIKINKGKRFQQAVDAVEEFLRRAKGKDQTSSHNSSDDKNRRNSSEERSRPNSGDEKRKLSLSEGKVKKNMGEGKKRVSSGSAADSTAVNGSITPTDKKIGFLGLGLMGSGIVSNLLKMGHTVTVWNRTAEKCDLFIQEGARLGRTPAEVVSTCDITFACVSDPKAAKDLVLGPSGVLQGIRPGKCYVDMSTVDADTVTELAQVIVSRGGRFLEAPVSGNQQLSNDGMLVILAAGDRGLYEDCSSCFQAMGKTSFFLGEVGNAAKMMLIVNMVQGSFMATIAEGLTLAQVTGQSQQTLLDILNQGQLASIFLDQKCQNILQGNFKPDFYLKYIQKDLRLAIALGDAVNHPTPMAAAANEVYKRAKALDQSDNDMSAVYRAYIH
modifications: left off: GST, end not stated, kept
B7: NP.d9: deletion of amino acids 214–222 from NP.d3 (protein)
chain: SERGSKSPLKRAQEQSPRKRGRPPKDEKDLTIPESSTVKGMMAGPMAAFKWQPTASEPVKDASQTEKPAVCYQAITKKLKICEEETGSTSIQ
modifications: left off: GST, end not stated, kept
B8: GST-NP.d8 (NPAC residues 188–252) (domain or fragment, UniProt Q49A26 188-252, looked up)
chain: B1 chain
B9: GST-NP.d3 (NPAC residues 152–252, linker region) (domain or fragment, UniProt Q49A26 152-252, looked up)
chain: SERGSKSPLKRAQEQSPRKRGRPPKDEKDLTIPESSTVKGMMAGPMAAFKWQPTASEPVKDADPHFHHFLLSQTEKPAVCYQAITKKLKICEEETGSTSIQ
B10: GST-tagged wild-type NPAC (natural protein, UniProt Q49A26 1-553, looked up)
chain: MAAVSLRLGDLVWGKLGRYPPWPGKIVNPPKDLKKPRGKKCFFVKFFGTEDHAWIKVEQLKPYHAHKEEMIKINKGKRFQQAVDAVEEFLRRAKGKDQTSSHNSSDDKNRRNSSEERSRPNSGDEKRKLSLSEGKVKKNMGEGKKRVSSGSSERGSKSPLKRAQEQSPRKRGRPPKDEKDLTIPESSTVKGMMAGPMAAFKWQPTASEPVKDADPHFHHFLLSQTEKPAVCYQAITKKLKICEEETGSTSIQAADSTAVNGSITPTDKKIGFLGLGLMGSGIVSNLLKMGHTVTVWNRTAEKCDLFIQEGARLGRTPAEVVSTCDITFACVSDPKAAKDLVLGPSGVLQGIRPGKCYVDMSTVDADTVTELAQVIVSRGGRFLEAPVSGNQQLSNDGMLVILAAGDRGLYEDCSSCFQAMGKTSFFLGEVGNAAKMMLIVNMVQGSFMATIAEGLTLAQVTGQSQQTLLDILNQGQLASIFLDQKCQNILQGNFKPDFYLKYIQKDLRLAIALGDAVNHPTPMAAAANEVYKRAKALDQSDNDMSAVYRAYIH
B11: GST-NP.d4 (NPAC residues 152–553) (domain or fragment, UniProt Q49A26 152-553, looked up)
chain: B4 chain
B12: GST-NP.d2 (NPAC residues 1–252) (domain or fragment, UniProt Q49A26 1-252, looked up)
chain: B5 chain

Biological target: T1, LSD2
Experiment: GST pull-down of His-LSD2
Assay type: binding
Conditions: GST pull-down of purified His-LSD2; SDS-PAGE, Coomassie blue staining
In short: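 GST and GST-tagged wild-type or mutant NPAC proteins (linker-region and binding-site mutants) were used to pull down purified His-LSD2. His-LSD2 in input and bound fractions was resolved by SDS-PAGE and stained with Coomassie blue.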

| Molecule | LSD2 binding / interaction |
| --- | --- |
| NP.d7: residues 152–186, containing the AT-hook motif (SERGSKSPLKRAQEQSPRKRGRPPKDEKDLTIPES; also: GST fusion, end not given here) | but not NP.d7 (residues 152–186, containing the AT-hook motif, lane 4), was sufficient for LSD2 interaction |
| B1 | sufficient for LSD2 interaction |
| B2 | Neither the PWWP domain (NP.d1) nor the dehydrogenase domain (NP.d5) interacted with LSD2 |
| B3 | Neither the PWWP domain (NP.d1) nor the dehydrogenase domain (NP.d5) interacted with LSD2 |
| B4 | capable of directly interacting with LSD2; also recorded: did not adversely affect LSD2 binding |
| B5 | capable of directly interacting with LSD2; also recorded: did not adversely affect LSD2 binding |
| B6 | abolished NPAC-LSD2 interaction |
| B7 | completely abolished LSD2 binding |

Biological target: T2, recombinant hexa-His-tagged LSD2
Experiment: pull-down
Conditions: not given

| Molecule | binding result |
| --- | --- |
| B8 | binds |
| B9 | binds |
| B10 | binds |
| B11 | binds |
| B12 | binds |

Biological target: T1, LSD2
Experiment: H3K4me2 peptide
Assay type: biochemical
Conditions: 50 μM H3K4me2 peptide (1–21), 50 mM Tris-HCl pH 8.5, 50 mM KCl, 5 mM MgCl2, 5% glycerol, 37°C, 30 min; MALDI-TOF MS
In short: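 Purified LSD2, full-length or truncated (residues 51–822), incubated with NPAC-derived peptides or proteins and 50 μM H3K4me2 peptide (residues 1–21, >95% pure by HPLC and MS) in 50 mM Tris-HCl pH 8.5, 50 mM KCl, 5 mM MgCl2, 5% glycerol, 37°C, 30 min. Products desalted on C18 tips; MALDI-TOF MS at constant laser intensity across samples.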

| Molecule | cofactor activity for LSD2 with H3K4me2 peptide (residues 1–21) as substrate |
| --- | --- |
| DPHAHHFLLSQT [NP.M6] | but not the F217A mutant, can stimulate LSD2-mediated demethylation of H3K4me2 peptides; also recorded: These results were further confirmed in demethylation assays using H3K4me2 peptide substrate (residues 1–21) |
